From ChEMBL document CHEMBL1255347, “Multiclonal outbreak of Klebsiella pneumoniae producing extended-spectrum beta-lactamase CTX-M-2 and novel variant CTX-M-59 in a neonatal intensive care unit in Brazil” (2008)
Values after ≈ are worked out from the molar mass of the structure shown.

Legend:
Format in all cases: functional
[1] = test system: Klebsiella pneumoniae; assay: Antimicrobial activity against CTX-M-2 producing Klebsiella pneumoniae with PFGE pulsotype A by Etest
How it was run: (§1)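 Clinical K. pneumoniae isolates from a neonatal ICU outbreak near São Paulo were typed by XbaI PFGE using Tenover criteria. Cultures were grown in LB broth at 37°C. Etest MICs followed the manufacturer's instructions, with cefotaxime and ceftazidime each tested with and without clavulanic acid.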

[2] = test system: Klebsiella pneumoniae; assay: Antimicrobial activity against CTX-M-2 producing Klebsiella pneumoniae with PFGE pulsotype B by Etest; how it was run: as §1
[3] = test system: Klebsiella pneumoniae; assay: Antimicrobial activity against CTX-M-59 producing Klebsiella pneumoniae with PFGE pulsotype C by Etest
[4] = test system: Klebsiella pneumoniae; assay: Antimicrobial activity against SHV-5 producing Klebsiella pneumoniae with PFGE pulsotype D by Etest; how it was run: as §1
[5] = test system: Klebsiella pneumoniae; assay: Antimicrobial activity against CTX-M-59 producing Klebsiella pneumoniae with PFGE pulsotype E by Etest
[6] = test system: Klebsiella pneumoniae; assay: Antimicrobial activity against CTX-M-2 producing Klebsiella pneumoniae with PFGE pulsotype F by Etest
[7] = test system: Klebsiella pneumoniae; assay: Antimicrobial activity against CTX-M-59 producing Klebsiella pneumoniae with PFGE pulsotype G by Etest; how it was run: as §1
[8] = test system: Klebsiella pneumoniae; assay: Antimicrobial activity against CTX-M-2 producing Klebsiella pneumoniae with PFGE pulsotype H by Etest; how it was run: as §1
[9] = test system: Klebsiella pneumoniae; assay: Antimicrobial activity against CTX-M-2 producing Klebsiella pneumoniae with PFGE pulsotype I by Etest
[10] = test system: Klebsiella pneumoniae; assay: Antimicrobial activity against CTX-M-2 producing Klebsiella pneumoniae with PFGE pulsotype J by Etest
[11] = test system: Escherichia coli; assay: Antimicrobial activity against Escherichia coli str. K-12 substr. DH10B harboring plasmid CTX-M-2; conditions: K-12 DH10B
How it was run: (§2)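 blaCTX-M PCR products were cut with XbaI/BamHI and cloned into pBC-SK(−), then electroporated into E. coli DH10B. Transformants were selected on LB agar with ampicillin 50 μg/ml and chloramphenicol 30 μg/ml, and sequences were confirmed. These clones were used for β-lactam MICs, with and without clavulanic acid.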

[12] = test system: Escherichia coli; assay: Antimicrobial activity against Escherichia coli str. K-12 substr. DH10B harboring plasmid CTX-M-59; conditions: K-12 DH10B; how it was run: as §2
[13] = test system: Klebsiella pneumoniae; assay: Antimicrobial activity against CTX-M-2 and TEM-1 producing Klebsiella pneumoniae transconjugants/transformants with PFGE pulsotype A by Etest
How it was run: (§3)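 The recipient was E. coli XL1-Blue Rifr NAr. Plasmids moved by broth mating, with transconjugants selected on LB agar containing ampicillin, rifampin and nalidixic acid, each at 50 μg/ml. Where mating failed, alkaline-lysis plasmid extracts were electroporated and selected on ampicillin 50 μg/ml. β-lactam MICs were read by Etest, with and without clavulanic acid.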

[14] = test system: Klebsiella pneumoniae; assay: Antimicrobial activity against CTX-M-2 and TEM-1 producing Klebsiella pneumoniae transconjugants/transformants with PFGE pulsotype B by Etest; how it was run: as §3
[15] = test system: Klebsiella pneumoniae; assay: Antimicrobial activity against CTX-M-59 and TEM-1 producing Klebsiella pneumoniae transconjugants/transformants with PFGE pulsotype C by Etest; how it was run: as §3
[16] = test system: Klebsiella pneumoniae; assay: Antimicrobial activity against SHV-5 producing Klebsiella pneumoniae transconjugants/transformants with PFGE pulsotype D by Etest; how it was run: as §3
[17] = test system: Klebsiella pneumoniae; assay: Antimicrobial activity against CTX-M-59 and TEM-1 producing Klebsiella pneumoniae transconjugants/transformants with PFGE pulsotype E by Etest; how it was run: as §3
[18] = test system: Klebsiella pneumoniae; assay: Antimicrobial activity against CTX-M-2 and TEM-1 producing Klebsiella pneumoniae transconjugants/transformants with PFGE pulsotype F by Etest; how it was run: as §3
[19] = test system: Klebsiella pneumoniae; assay: Antimicrobial activity against CTX-M-59 and TEM-1 producing Klebsiella pneumoniae transconjugants/transformants with PFGE pulsotype G by Etest; how it was run: as §3
[20] = test system: Klebsiella pneumoniae; assay: Antimicrobial activity against CTX-M-2 and TEM-1 producing Klebsiella pneumoniae transconjugants/transformants with PFGE pulsotype H by Etest; how it was run: as §3
[21] = test system: Klebsiella pneumoniae; assay: Antimicrobial activity against CTX-M-2 and TEM-1 producing Klebsiella pneumoniae transconjugants/transformants with PFGE pulsotype I by Etest; how it was run: as §3
[22] = test system: Klebsiella pneumoniae; assay: Antimicrobial activity against CTX-M-2 and TEM-1 producing Klebsiella pneumoniae transconjugants/transformants with PFGE pulsotype J by Etest; how it was run: as §3

SMILES | MIC [1] | MIC [2] | MIC [3] | MIC [4] | MIC [5] | MIC [6] | MIC [7] | MIC [8] | MIC [9] | MIC [10] | MIC [11] | MIC [12] | MIC [13] | MIC [14] | MIC [15] | MIC [16] | MIC [17] | MIC [18] | MIC [19] | MIC [20] | further results
C[C@@H](O)[C@H]1C(=O)N2C(C(=O)O)=C(S[C@@H]3CN[C@H](C(=O)Nc4cccc(C(=O)O)c4)C3)[C@H](C)[C@H]12 | 1.5 µg/mL (≈ 3.15 µM) | 1 µg/mL (≈ 2.1 µM) | 1.5 µg/mL (≈ 3.15 µM) | 0.094 µg/mL (≈ 0.198 µM) | 1.5 µg/mL (≈ 3.15 µM) | 1.5 µg/mL (≈ 3.15 µM) | 1.5 µg/mL (≈ 3.15 µM) | 2 µg/mL (≈ 4.21 µM) | 1 µg/mL (≈ 2.1 µM) | 1.5 µg/mL (≈ 3.15 µM) | 0.016 µg/mL (≈ 0.0336 µM) | 0.016 µg/mL (≈ 0.0336 µM) | 0.125 µg/mL (≈ 0.263 µM) | 0.125 µg/mL (≈ 0.263 µM) | 0.064 µg/mL (≈ 0.135 µM) | 0.012 µg/mL (≈ 0.0252 µM) | 0.094 µg/mL (≈ 0.198 µM) | 0.125 µg/mL (≈ 0.263 µM) | 0.125 µg/mL (≈ 0.263 µM) | 0.094 µg/mL (≈ 0.198 µM) | MIC [21]: 0.032 µg/mL (≈ 0.0673 µM); MIC [22]: 0.094 µg/mL (≈ 0.198 µM)
CO/N=C(\C(=O)N[C@@H]1C(=O)N2C(C(=O)[O-])=C(C[N+]3(C)CCCC3)CS[C@H]12)c1csc(N)n1 |  | 128 µg/mL (≈ 266 µM) | 256 µg/mL (≈ 533 µM) | 4 µg/mL (≈ 8.32 µM) |  | > 256 µg/mL | 32 µg/mL (≈ 66.6 µM) | > 256 µg/mL | 256 µg/mL (≈ 533 µM) | 12 µg/mL (≈ 25 µM) | 4 µg/mL (≈ 8.32 µM) | 4 µg/mL (≈ 8.32 µM) |  | 256 µg/mL (≈ 533 µM) |  | 1.5 µg/mL (≈ 3.12 µM) |  |  |  |  | 
C[C@H]1[C@H](NC(=O)/C(=N\OC(C)(C)C(=O)O)c2csc(N)n2)C(=O)N1S(=O)(=O)O [AZTREONAM] | 24 µg/mL (≈ 55.1 µM) | 48 µg/mL (≈ 110 µM) | 32 µg/mL (≈ 73.5 µM) | 256 µg/mL (≈ 588 µM) | 32 µg/mL (≈ 73.5 µM) | 256 µg/mL (≈ 588 µM) | 64 µg/mL (≈ 147 µM) | 48 µg/mL (≈ 110 µM) | 24 µg/mL (≈ 55.1 µM) | 128 µg/mL (≈ 294 µM) | 12 µg/mL (≈ 27.6 µM) | 12 µg/mL (≈ 27.6 µM) | > 256 µg/mL | 256 µg/mL (≈ 588 µM) | > 256 µg/mL | > 256 µg/mL | 48 µg/mL (≈ 110 µM) | > 256 µg/mL | > 256 µg/mL | > 256 µg/mL | MIC [21]: > 256 µg/mL; MIC [22]: > 256 µg/mL
